This is an account of results in article PMC8552233 (ACS Omega, 2021).

The target in data set [1] is T1, P. falciparum IspC (Plasmodium falciparum, UniProt O96693).
T1 sequence (O96693 73-488): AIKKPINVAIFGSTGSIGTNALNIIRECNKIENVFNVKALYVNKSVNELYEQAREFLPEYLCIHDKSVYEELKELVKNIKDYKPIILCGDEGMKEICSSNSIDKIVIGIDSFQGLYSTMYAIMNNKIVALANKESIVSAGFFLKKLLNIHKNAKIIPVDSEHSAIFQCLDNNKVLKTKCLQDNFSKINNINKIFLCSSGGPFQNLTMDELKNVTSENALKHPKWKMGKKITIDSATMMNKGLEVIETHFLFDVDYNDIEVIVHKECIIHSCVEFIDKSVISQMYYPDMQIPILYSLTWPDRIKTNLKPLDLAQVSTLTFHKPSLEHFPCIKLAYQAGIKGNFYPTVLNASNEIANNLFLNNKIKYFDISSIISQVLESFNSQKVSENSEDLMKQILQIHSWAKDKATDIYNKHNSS
The following applies: cited from earlier work.

For data set [2] the following is noted: cited from earlier work.
The target of data set [3] is T1, P. falciparum IspC. The data set can be described thus: P. falciparum IspC inhibition assay. It is filed as biochemical. The procedure, abridged:
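His6-tagged recombinant enzyme (E. coli Rosetta2(DE3), TALON-purified), 0.86 μM in 100 mM Tris pH 7.8, 25 mM MgCl2. Preincubated 10 min at 37 °C with inhibitor, then 150 μM NADPH added for 5 min. Reaction started with 144 μM DXP and A340 followed at 37 °C. IC50 from nonlinear sigmoidal fit of fractional activity versus inhibitor concentration; duplicate.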

Data set [4] deals with T1, P. falciparum IspC. The data set can be described thus: Mechanism of inhibition. It is filed as biochemical. The conditions noted are these: for mode of inhibition with respect to DXP / mode of inhibition with respect to NADPH: Lineweaver-Burk plots; for mode of inhibition with respect to DXP: DXP varied 50-400 μM, NADPH 150 μM; for mode of inhibition with respect to NADPH: NADPH varied 6-30 μM, DXP 144 μM. In a few lines: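 N-terminal His6-tagged recombinant enzyme, expressed in E. coli Rosetta2(DE3) and purified by TALON affinity chromatography. […] NADPH oxidation read at 340 nm. Mode taken from Lineweaver–Burk linear fits, Ki from secondary plots; at least triplicate.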

Data set [5] concerns Mycobacterium tuberculosis. The conditions noted are these: antibacterial activity; cited from earlier work.

Where two headings read alike, the source gives them in different places.

With `O=CN(O)CCCP(=O)(O)O` [1a, fosmidomycin], in data set [1], the “mode of inhibition with respect to DXP” value is on record as “competitive” and the “mode of inhibition with respect to NADPH” value is “uncompetitive”. Further, in data set [2], the serum half-life result is on record as “short”.
Broadly, the IC50 is the point on the concentration scale where inhibition reaches its midpoint. A high value points to weaker potency. In the case of `O=C(CCc1ccccc1)N(O)C/C=C/P(=O)([O-])O.[Na+]` [1b, Sodium Hydrogen [(1E)-3-(N-hydroxy-3-phenylpropanamido)prop-1-en-1-yl]phosphonate], the IC50 in data set [3] turned out to be 1.31 µM. Moreover, in data set [4], the “mode of inhibition with respect to DXP” value is on record as “competitive” and the “mode of inhibition with respect to NADPH” value was “uncompetitive”.
`CC(=O)N(C/C=C/P(=O)([O-])O)OCc1ccc(-c2ccccc2)cc1.[Na+]` [1d] had a half-maximal inhibitory concentration (IC50) in data set [3] of 5.67 µM. For the same compound, the “Ki relative to DXP, fold higher than that of 3c” value in data set [4] (1d versus 3c) was determined as 3 fold. For the same compound, in data set [4], the “mode of inhibition with respect to DXP” value was “competitive” and the “mode of inhibition with respect to NADPH” value is listed as “competitive”.
One may read the Ki as the dissociation constant of the complex between target and ligand, obtained from inhibition or displacement. Broadly, the MIC is the lowest concentration found to suppress growth. For `CC(=O)N(O)CCCP(=O)(O)O` [2a, FR900098], in data set [4], the inhibitory constant (Ki) turned out to be 0.009 µM, the “mode of inhibition with respect to DXP” value was “competitive” and the “mode of inhibition with respect to NADPH” value is “uncompetitive”. Besides, in data set [1], the “mode of inhibition with respect to DXP” value was “competitive” and the “mode of inhibition with respect to NADPH” value is “uncompetitive”. Further, the MIC in data set [5] is above 500 µg/mL. The serum half-life entry in data set [2] was “short”.
In data set [3], `O=C(CCCc1ccccc1)N(O)C/C=C/P(=O)([O-])O.[Na+]` [2b, Sodium Hydrogen [(1E)-3-(N-hydroxy-4-phenylbutanamido)prop-1-en-1-yl]phosphonate] returned an IC50 of 0.9 µM. In data set [4], the “mode of inhibition with respect to DXP” value is listed as “competitive” and the “mode of inhibition with respect to NADPH” value is given as “uncompetitive”.
For `CCCCC(=O)N(O)CCCP(=O)([O-])O.[Na+]` [3a, Sodium Hydrogen-3-(N-hydroxypentanamido)propylphosphonate], in that order: 2.45 µM, “competitive” and “uncompetitive”.
The compound `CC(=O)N(CCCP(=O)([O-])O)OCc1ccc(-c2ccccc2)cc1.[Na+]` [3c] gave an IC50 in data set [3] of 0.804 µM. Further, in data set [4], the “mode of inhibition with respect to DXP” value is “competitive” and the “mode of inhibition with respect to NADPH” value is recorded as “competitive”.
Turning to `O=C(CCCc1ccccc1)N(O)CCCP(=O)([O-])O.[Na+]` [4a], the IC50 in data set [3] came out at 1.34 µM. In data set [4], the “mode of inhibition with respect to DXP” value was “competitive” and the “mode of inhibition with respect to NADPH” value is “uncompetitive”.
